Measurements as given in ChEMBL document CHEMBL3259629, “Discovery and optimization of piperidyl-1,2,3-triazole ureas as potent, selective, and in vivo-active inhibitors of α/β-hydrolase domain containing 6 (ABHD6)” (J Med Chem, 2013).
The source made the active and inactive calls. The rule behind the calls is not given here.

Legend:
[1] = target: T1, Fatty-acid amide hydrolase 1 (Mus musculus) (UniProt O08914); assay: Inhibition of mouse brain FAAH at 10 uM after 30 mins by FP-rhodamine ABPP-based SDS-PAGE analysis relative to control
T1 sequence (whole entry): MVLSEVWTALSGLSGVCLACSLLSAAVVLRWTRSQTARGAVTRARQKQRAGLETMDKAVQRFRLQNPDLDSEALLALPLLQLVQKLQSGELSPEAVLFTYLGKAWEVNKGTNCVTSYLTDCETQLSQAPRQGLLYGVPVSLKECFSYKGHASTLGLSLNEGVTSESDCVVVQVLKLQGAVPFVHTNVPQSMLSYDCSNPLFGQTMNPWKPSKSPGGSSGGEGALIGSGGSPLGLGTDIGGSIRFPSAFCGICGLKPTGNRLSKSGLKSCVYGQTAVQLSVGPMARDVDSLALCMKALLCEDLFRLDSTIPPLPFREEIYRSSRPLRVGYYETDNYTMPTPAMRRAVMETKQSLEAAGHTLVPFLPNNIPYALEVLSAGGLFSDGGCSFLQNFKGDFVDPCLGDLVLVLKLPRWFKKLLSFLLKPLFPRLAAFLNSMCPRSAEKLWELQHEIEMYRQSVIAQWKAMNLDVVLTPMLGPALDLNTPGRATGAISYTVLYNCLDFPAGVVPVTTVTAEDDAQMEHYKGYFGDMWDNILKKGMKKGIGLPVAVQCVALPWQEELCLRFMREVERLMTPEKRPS

Mus musculus [2] = assay: In vivo inhibition of FAAH in C57Bl/6 mouse brain at =>10 mg/kg, po after 4 hrs by FP-rhodamine/HT-10-labelled gel-based competitive assay
Mus musculus [3] = assay: In vivo inhibition of carboxylesterase-1 in C57Bl/6 mouse brain at 0.1 to 1 mg/kg, ip after 4 hrs by FP-rhodamine-labelled gel-based competitive ABPP assay; format: functional, organism-based
Outline: (§1)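 C57Bl/6 mice dosed i.p. at 0.1, 0.5 or 1 mg kg⁻¹ in 18:1:1 saline/ethanol/PEG40 (ethoxylated castor oil), 10 μL g⁻¹. Killed after 4 hr under isoflurane by cervical dislocation. Brain and liver membrane fractions (100,000 × g) labelled with FP-rhodamine or HT-01 (1 μM, 30 min, 37 °C), then SDS-PAGE and in-gel fluorescence scanning. Liver ABHD6 read from HT-01 gels.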

[4] = target: T2, Monoacylglycerol lipase ABHD6 (Mus musculus, UniProt Q8R2Y0); assay: Inhibition of recombinant mouse ABHD6 expressed in HEK293T using 2-arachidonoylglycerol preincubated for 30 mins followed by substrate addition measured after 30 mins by LC-MS analysis
T2 sequence (Q8R2Y0 whole entry): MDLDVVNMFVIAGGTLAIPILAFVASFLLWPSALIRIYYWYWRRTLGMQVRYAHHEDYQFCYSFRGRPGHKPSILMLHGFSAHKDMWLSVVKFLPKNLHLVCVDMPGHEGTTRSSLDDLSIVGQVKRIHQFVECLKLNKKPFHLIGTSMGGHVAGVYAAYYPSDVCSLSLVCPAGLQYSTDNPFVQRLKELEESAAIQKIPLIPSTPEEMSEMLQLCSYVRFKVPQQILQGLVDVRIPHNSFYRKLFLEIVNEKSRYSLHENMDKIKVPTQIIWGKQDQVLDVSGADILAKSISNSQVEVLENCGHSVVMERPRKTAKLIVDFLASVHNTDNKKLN

[5] = target: Acyl-protein thioesterase 2 (Mus musculus) (UniProt Q9WTL7); assay: Inhibition of FP-rhodamine-labelled recombinant mouse LYPLA2 at 10 uM preincubated for 30 mins followed by FP-rhodamine labelling measured after 30 mins by gel-based competitive ABPP assay
Chain of Acyl-protein thioesterase 2 (Mus musculus) (Q9WTL7 whole entry): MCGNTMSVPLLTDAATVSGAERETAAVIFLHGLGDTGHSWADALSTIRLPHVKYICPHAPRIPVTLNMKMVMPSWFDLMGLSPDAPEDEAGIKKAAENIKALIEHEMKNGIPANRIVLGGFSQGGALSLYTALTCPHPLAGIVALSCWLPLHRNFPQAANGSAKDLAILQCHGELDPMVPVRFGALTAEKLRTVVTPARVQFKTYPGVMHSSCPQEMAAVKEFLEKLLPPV

[6] = target: Acyl-protein thioesterase 1 (Mus musculus) (UniProt P97823); assay: Inhibition of FP-rhodamine-labelled recombinant mouse LYPLA1 at 10 uM preincubated for 30 mins followed by FP-rhodamine labelling measured after 30 mins by gel-based competitive ABPP assay
Chain of Acyl-protein thioesterase 1 (Mus musculus) (P97823 whole entry): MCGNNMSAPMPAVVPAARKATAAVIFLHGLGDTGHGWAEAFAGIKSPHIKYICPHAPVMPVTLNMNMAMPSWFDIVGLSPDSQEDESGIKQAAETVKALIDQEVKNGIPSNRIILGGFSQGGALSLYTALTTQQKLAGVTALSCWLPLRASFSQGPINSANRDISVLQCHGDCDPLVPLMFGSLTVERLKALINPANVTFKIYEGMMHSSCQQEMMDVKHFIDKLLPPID

[7] = target: T3, Neutral cholesterol ester hydrolase 1 (Mus musculus) (UniProt Q8BLF1); settings: Neuro2a, 3 nM
T3 sequence (whole entry): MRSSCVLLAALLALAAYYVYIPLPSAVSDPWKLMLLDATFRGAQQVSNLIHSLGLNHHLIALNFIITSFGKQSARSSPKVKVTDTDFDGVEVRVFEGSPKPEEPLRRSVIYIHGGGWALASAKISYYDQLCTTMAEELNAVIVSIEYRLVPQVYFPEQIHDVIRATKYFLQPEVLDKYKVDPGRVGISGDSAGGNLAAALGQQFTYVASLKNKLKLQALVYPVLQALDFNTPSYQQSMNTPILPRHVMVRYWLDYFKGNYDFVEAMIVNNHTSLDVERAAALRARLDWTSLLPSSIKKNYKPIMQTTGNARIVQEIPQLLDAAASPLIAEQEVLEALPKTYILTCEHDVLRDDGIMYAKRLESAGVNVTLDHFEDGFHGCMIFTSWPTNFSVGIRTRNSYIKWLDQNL

Mus musculus [8] = assay: In vivo inhibition of ABHD6 in C57Bl/6 mouse liver at 1 mg/kg, ip after 4 hrs by HT-10-labelled gel-based competitive ABPP assay; format: functional, organism-based; set-up: dose 1 mg/kg
Outline: as §1

Mus musculus [9] = assay: In vivo inhibition of carboxylesterase-1 in C57Bl/6 mouse liver at 0.1 to 1 mg/kg, ip after 4 hrs by FP-rhodamine-labelled gel-based competitive ABPP assay; format: functional, organism-based
Outline: as §1

Mus musculus [10] = assay: In vivo inhibition of ABHD6 in C57Bl/6 mouse liver at 0.1 mg/kg, ip after 4 hrs by HT-10-labelled gel-based competitive ABPP assay; format: functional; settings: C57Bl/6, Liver, route intraperitoneal
Outline: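 C57Bl/6 mice dosed i.p. (18:1:1 v/v/v saline/ethanol/PEG40, 10 μL g⁻¹) across 0.1–1 mg kg⁻¹; after 4 hr, anesthetized with isoflurane, euthanized, liver membrane fraction isolated (Dounce homogenization in PBS pH 7.5, 1,400 × g then 100,000 × g spin). Proteome labeled with HT-01 (1 μM, 30 min, 37 °C), SDS-PAGE, in-gel fluorescence; ABHD6 activity versus vehicle.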

Mus musculus [11] = assay: In vivo inhibition of DAGLbeta in C57Bl/6 mouse liver and bain at 0.1 to 1 mg/kg, ip after 4 hrs by FP-rhodamine-labelled gel-based competitive ABPP assay; format: functional, organism-based
Outline: as §1

Mus musculus [12] = assay: In vivo inhibition of ABHD6 in C57Bl/6 mouse brain at 0.1 to 1 mg/kg, ip after 4 hrs by HT-10-labelled gel-based competitive ABPP assay; format: functional, organism-based
Outline: as §1

Mus musculus [13] = assay: In vivo inhibition of ABHD6 in C57Bl/6 mouse brain at 20 mg/kg, ip after 4 hrs by FP-rhodamine/HT-10-labelled gel-based competitive assay; settings: C57Bl/6, Brain
[14] = target: T2, Monoacylglycerol lipase ABHD6; assay: Inhibition of ABHD6 in FP-rhodamine-labelled mouse brain membrane preincubated for 30 mins followed by FP-rhodamine labelling measured after 30 mins by gel-based competitive ABPP assay
Mus musculus [15] = assay: In vivo inhibition of carboxylesterase-1 in C57Bl/6 mouse liver at 40 mg/kg, po after 4 hrs by FP-rhodamine-labelled gel-based competitive ABPP assay; format: functional, organism-based; set-up: dose 40 mg/kg

Row | SMILES | inhibition [1] | inhibition (Mus musculus [2]) | inhibition (Mus musculus [3]) | IC50 ([4]; hek-293t) [µM] | inhibition [5] | inhibition [6] | inhibition [7] [%] | inhibition (Mus musculus [8]) | inhibition (Mus musculus [9]) | inhibition in vivo at 0.1 mg/kg (Mus musculus [10]) [%] | inhibition (Mus musculus [11]) | inhibition (Mus musculus [12]) | inhibition in vivo at 20 mg/kg (Mus musculus [13]) [%] | IC50 [4] [µM] | IC50 [14] [µM] | inhibition (Mus musculus [15])
1 | O=C(N1CCCCC1c1ccccc1)n1cc(-c2ccc(-c3cccc(CO)c3)cc2)nn1 (racemic) | Active | Active | Active | 0.0151 | Active | Active | < 50 | Active | Active | 80 |  |  |  |  |  | 
2 | O=C(O)c1cccc(-c2ccc(-c3cn(C(=O)N4CCCCC4Cc4ccccc4)nn3)cc2)c1 (racemic) | Active | Active | inactive |  |  |  | < 50 | Active | inactive | 80 | inactive | inactive |  |  |  | 
3 | O=C(c1cccc(-c2ccc(-c3cn(C(=O)N4CCCCC4c4ccccc4)nn3)cc2)c1)N1CCCCC1 (racemic) |  |  |  |  | Active | Active | < 50 |  |  |  |  |  | > 70 | 0.0136 | 0.0013 | Active
